Bioassay records (PubChem)
Compounds with a hit are over-represented: about 0.55% of the library has one in this group of screens.
OXTR potentiator: human OXTR potentiation. P30559. CHO-OTR cells, Fluo-8 calcium fluorescence, potentiator mode; 0% = oxytocin EC15, 100% = EC100. activation, % at 3 µM. actives 0.061% (n = 320,000);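 active means activation above that plate's cutoff, the mean activation of tested compounds plus 3 SD, cut at about 6.6% in these data, passing the limit was not always enough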;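 further: 100% uses oxytocin at 75 nM as the full agonist control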
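Assay system: CHO cell line stably expressing human OTR. Reagent: EC15 oxytocin agonist. Dosing: single dose, 3.0 µM nominal final compound concentration. Timing: compound 6 min at room temperature before oxytocin, 100 s read. Signal: kinetic Fluo-8 calcium fluorescence. Controls: oxytocin EC15 low and EC100 high.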
TRPN1 ag: activates the zebrafish TRPN1 channel. activation, % at 3 µM. HEK293 zebrafish TRPN1-YFP, Fluo-8 calcium fluorescence; 100% = response to 87 µM carbachol. actives 0.18% (n = 220,000);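 active means activation above its plate's cutoff, the mean activation of test wells on that plate plus 3 SD, cut at about 19% in these data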;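 further: 0% = DMSO alone and 100% = 87 µM carbachol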
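Material – zebrafish TRPN1-YFP in HEK293 cells · Doses – 3 µM single point · Schedule – dye 1 h 37 °C plus 30 min RT · Signal – Fluo-8 calcium fluorescence, excitation 470-495 nm, emission 515-575 nm · Read-out – % activation versus carbachol response · Control set – carbachol high, DMSO low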
V1aR counter: counter-screen for oxytocin receptor agonists: human V1a receptor agonists; actives 0.25% (n = 320,000); P37288; activation, % at 3 µM; CHO-V1R cells, Fluo-8 calcium fluorescence, agonist mode; 0% DMSO, 100% 3 nM vasopressin; AID 2797;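 active means activation above the mean activation of all tested compounds plus 3 SD, per screening run, cut at about 20% in these data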;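 further: signal is peak over basal fluorescence ratio across a 100 second FLIPR read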
TRPML3 ag: activates the human TRPML3 channel | Q8TDD5 | HEK293 TRPML3-YFP, Fluo-8 calcium fluorescence; 100% = the carbachol control signal | activation, % at 3 µM | actives 0.29% (n = 220,000);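 active means activation above its plate's cutoff, the mean activation of the plate's test wells plus 3 SD, cut at about 12% in these data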;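 further: 0% = DMSO only wells and 100% = carbachol wells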
Target sequence (Q8TDD5 whole entry, looked up): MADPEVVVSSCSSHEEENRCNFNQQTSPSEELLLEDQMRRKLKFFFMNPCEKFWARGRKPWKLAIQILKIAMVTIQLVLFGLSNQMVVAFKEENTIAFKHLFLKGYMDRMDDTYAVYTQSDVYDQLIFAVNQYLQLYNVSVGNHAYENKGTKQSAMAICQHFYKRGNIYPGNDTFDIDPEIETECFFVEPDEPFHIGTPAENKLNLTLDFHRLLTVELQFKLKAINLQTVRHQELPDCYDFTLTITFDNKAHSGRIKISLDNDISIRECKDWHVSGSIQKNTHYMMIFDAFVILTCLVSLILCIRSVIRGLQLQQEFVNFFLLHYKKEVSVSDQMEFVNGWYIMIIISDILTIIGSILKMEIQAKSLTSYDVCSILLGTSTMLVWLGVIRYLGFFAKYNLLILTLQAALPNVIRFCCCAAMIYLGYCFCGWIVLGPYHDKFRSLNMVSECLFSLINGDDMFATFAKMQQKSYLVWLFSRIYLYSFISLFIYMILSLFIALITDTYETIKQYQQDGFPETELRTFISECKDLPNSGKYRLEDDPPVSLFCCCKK
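system = HEK293 cells stably carrying human TRPML3-YFP | doses = one concentration, 3 µM nominal, 0.3% DMSO | timing = dye loading 1 h 37 °C then 30 min ambient, 125 s read | detection = Fluo-8 calcium dye fluorescence, ex 470-495, em 515-575 nm | benchmarks = high control carbachol 87 µM, low control DMSO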
OXTR agonist: agonists of human oxytocin receptor. activation, % at 3 µM. CHO-OTR cells, Fluo-8 calcium fluorescence; normalized: DMSO 0%, oxytocin 100%. actives 0.32% (n = 320,000). AID 2435;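 active means activation above the mean of all tested compounds plus 3 SD, cutoff set per screening run, cut at about 20% in these data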;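 further: peak over basal fluorescence ratio from a 100 s FLIPR kinetic read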
OXTR agonist cf: confirmation of human oxytocin receptor agonists; activation, % at 3 µM; shares compounds with OXTR agonist; CHO-OTR cells, Fluo-8 calcium fluorescence, agonist; actives 20% (n = 390);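 active means mean activation above about 20% derived from the earlier single-dose screen, limit read from the data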;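 further: peak over minimum fluorescence ratio per well during a 100 second FLIPR read; 0% = DMSO alone and 100% = oxytocin high control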
V1aR counter 3x: V1R agonism in triplicate, counter-screen for OXTR agonists | shares compounds with OXTR agonist | CHO-V1R cells, Fluo-8 calcium fluorescence, agonist | activation, % at 3 µM | actives 10% (n = 390);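 active means mean activation over triplicate exceeds the hit threshold set in the earlier primary screen, cut at about 20% in these data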;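 further: peak over basal fluorescence ratio within a 100 second read; 0% = DMSO alone and 100% = 3 nM vasopressin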
* marks the source's active call; other numbers are inactive results; / = no result shown.

SMILES	OXTR potentiator	TRPN1 ag	V1aR counter	TRPML3 ag	OXTR agonist	OXTR agonist cf	V1aR counter 3x
Cc1ccc(S(=O)(=O)c2nnn3c2nc(NC2CCN(Cc4ccccc4)CC2)c2ccccc23)cc1C	-10	/	0	/	20*	-1	0
O=C(N/N=C/c1sc2ccccc2c1O)c1ccccc1	-15	6	11	6	21*	30*	48*
CCOc1cc(/C=N/NC(=O)c2cccnc2)ccc1OCc1ccc(C(=O)OC)o1	-9	2	0	1	-1	/	/
CC(=O)n1cc([C@H]2C=C(C(N)=O)O[C@@H](OCc3ccc(CO)cc3)C2)c2ccccc21	-16	/	17	/	20*	19	13
CC[n+]1c(/C=C/C=C/N(C(C)=O)c2ccccc2)sc2cc(OC)ccc21	-11	10	13	2	29*	69*	91*
O=C(Nc1ccc(S(=O)(=O)N2CCCCC2)cc1)c1ccc(CN2CCOCC2)cc1	-12	12	17	6	20*	7	9
Cc1cc(N2CCCCC2)nc(NCc2ccccc2)n1	-21	47*	15	6	25*	11	13
S=C1N[C@H]2CCCC[C@@H]2N1	-2	1	1	1	-1	/	/
Cc1onc(-c2ccccc2)c1C(=O)Nc1nnc(C(C)C)s1	-1	/	0	/	-1	/	/
CCN1CCN(CC(=O)Nc2ccc(C(C)=O)cc2)CC1	-13	/	2	/	3	/	/
CCOC(=O)c1ccc(NC(=S)N2CCSC2c2ccc(OC)cc2)cc1 (stereo unspecified)	-21	5	18	2	32*	37*	31*
COc1ccc(C(=O)COC(=O)c2cc(=O)[nH]c3ccccc23)c(OC)c1	-1	/	-1	/	-2	/	/
Cc1ccc(S(=O)(=O)c2nnn3c2nc(NCCCN2CCCC2=O)c2ccccc23)cc1C	-8	/	3	/	1	/	/
Cc1ccc(Cl)cc1N1CCN(CC(=O)Nc2ccc(CN3CCCCC3)cc2)CC1	-14	14	12	9	28*	19	13
N#C/C(=C(/O)c1ccc(Cl)c([N+](=O)[O-])c1)c1nc2ccccc2[nH]1	-6	10	8	3	26*	4	6
N=C1/C(=C\c2ccc(OCc3ccccc3)cc2)C(=O)N=C2SC(N3CCCC3)=NN12	/	-3	/	0	/	/	/
CCOC(=O)c1ccc2nc(NC(=O)C(C)C)sc2c1	-3	-1	-1	0	-1	/	/
Cc1ccccc1NC(=O)c1nnn(-c2ccc3c(c2)OCCO3)c1N	-16	/	9	/	21*	2	2
COc1cccc(CNS(=O)(=O)c2c(C)[nH]c(C)c2C(=O)N2CCCCC2)c1	1	/	0	/	0	/	/
COc1ccc(N/N=C(\C#N)C(=N)N2CCCCC2)cc1	-8	0	-1	0	1	/	/
Cc1[nH]n(-c2ccc(Cl)cc2)c(=O)c1C=Nc1ccc(S(=O)(=O)N2CCOCC2)cc1	-11	1	0	1	22*	1	0
Cc1noc(C)c1C(=O)NCc1ccccc1F	-2	1	0	4	0	/	/
CCOC(=O)C1CCN(C(=O)CCn2c(=O)c3cccn3c3cccnc32)CC1	-7	/	1	/	1	/	/
CCCCCCOc1ccc(OCC(O)CN2C(=O)NC(C)(C)C2=O)cc1 (stereo unspecified)	-11	1	14	0	24*	5	2
O=C1c2ccccc2C(=O)N1c1ccc(Cl)cc1	-9	-2	0	0	-2	/	/
SMILES	OXTR potentiator	TRPN1 ag	V1aR counter	TRPML3 ag	OXTR agonist	OXTR agonist cf	V1aR counter 3x
COc1ccc(C(=O)CSc2nnc(-c3ccc(C)cc3)o2)cc1	0	0	1	0	1	/	/
Cc1cc(C)c(S(=O)(=O)N(C)CC(=O)NCCCn2ccnc2)c(C)c1	-5	/	0	/	1	/	/
CC(Oc1cccc(Cl)c1)C(=O)Nc1ccc(S(=O)(=O)N(C)C2CCN(C)CC2)cc1 (stereo unspecified)	-12	/	15	/	22*	19	14
O=Cc1ccc(OCC(=O)NCC2CCCO2)cc1 (stereo unspecified)	-7	/	1	/	0	/	/
COC(=O)c1ccc(/C(O)=C(\C#N)c2nc3ccccc3s2)cc1	-9	6	10	4	9	/	/
CCc1ccc(Nc2n[n+](-c3ccccc3)c(-c3ccc(N(CC)CC)cc3)s2)cc1	-18	/	17	/	40*	71*	101*
COc1ccc(S(=O)(=O)N(n2c(C)nnc2-n2nc(C)cc2C)S(=O)(=O)c2ccc(OC)cc2)cc1	-15	2	0	0	21*	1	1
COc1cccc(OC)c1C(=O)Nn1c(C2CCC2)nc2ccccc2c1=O	4	1	-1	0	-2	/	/
O=c1cc(-c2ccccc2Cl)oc2c(NS(=O)(=O)c3cc(Cl)cc(Cl)c3O)ccc(O)c12	-18	5	15	0	28*	17	17
COc1ccc(NC(=O)c2cccnc2Sc2ccccc2)c(OC)c1	-1	1	0	0	0	/	/
COc1ccc(NS(=O)(=O)c2ccc(N3CCOCC3)c(N)c2)cc1	-9	/	12	/	20*	11	11
c1ccc(COc2ccc(OCCCNC3CCCC3)cc2)cc1	-16	1	13	2	21*	13	2
C#CCOCCOCCOCCNc1nc(N2CCN(C(=O)CCCCCCCCCCNC(=O)[C@H](CCCCN)n3cc(CCO)nn3)CC2)nc(N2CCN(C(=O)CCCCCCCCCCNC(=O)[C@@H]([C@H](C)O)n3cc(C)nn3)CC2)n1	-8	/	12	/	1	/	/
Cc1onc(-c2ccccc2)c1C(=O)Nc1ncc([N+](=O)[O-])s1	-14	/	10	/	21*	16	12
CC(=O)Nc1ccc(S(=O)(=O)N(C)C2CCN(C)CC2)cc1	-7	/	1	/	0	/	/
COc1cc(OC)c(OC)cc1CCC(C)NCCC(c1ccccc1)c1ccccc1 (stereo unspecified)	-24	/	18	/	22*	7	10
COc1ccc(S(=O)(=O)N2CCCC2)cc1Br	0	/	0	/	1	/	/
Cc1cccc(NC(=O)CCC2CCN(Cc3nccs3)CC2)c1	-9	/	1	/	0	/	/
Cc1cccc(Oc2ccc(NC(=O)C3=CC=CN4CCS(=O)(=O)N=C34)cc2)c1	-11	/	7	/	21*	11	3
C=CCN1C(=O)c2cccc3c(N4CCCCC4)ccc(c23)C1=O	-6	9	10	4	9	/	/
